Screening results from PubChem.
IDE cell inh: cellular human IDE inhibition; P14735; inhibition, % at 5.59 µM; 0.41% of 320,000 active; HEK cells, FAbetaB cleavage, fluorescence polarization;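 active = percent inhibition above the average of all tested compounds plus 3 SD, set per screening campaign, cut at about 16% in these data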;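 also: IDE supplied by intact live HEK cells; FP after avidin binding of uncleaved biotin substrate so inhibition keeps polarization high; 0% = DMSO wells and 100% = 60 µM reference IDE inhibitor Ii1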
CSN inh: blocks human CSN-mediated cullin deneddylation; Q92905; Purified CSN, SCF-Nedd8-OG deneddylation, fluorescence polarization; inhibition, % at 12.5 µM; 0.38% of 360,000 active;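 active = pattern-corrected inhibition above about 35%, with an unprinted fluorescence ratio check between 0.5 and 1.5, limit read from the data, passing the limit was not always enough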;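 also: 0% = enzyme with substrate and 100% = substrate without enzyme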
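Material: human Csn5 produced in HEK293T cells; Input: enzyme 0.24 nM; Reagent: SCFSkp2-Nedd8OG substrate at 10 nM final; Dosing: 12.5 µM compound; Incubation: 90 min reaction at room temperature; Detection: fluorescence polarization of the substrate; Evaluation: % inhibition of substrate cleavage by Csn5; Control set: substrate-only high control, full reaction low control.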
Rpn11 inh: blocks the human proteasome subunit Rpn11; O00487; human 26S proteasome, Ub4-pepOG fluorescence polarization; 20S core pre-blocked with epoxomicin; inhibition, % at 20 µM; 0.59% of 360,000 active;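 active = inhibition at 20 µM, scaled to each plate's controls, above about 33%, limit read from the data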
HNF4A DNA FP: change in binding of human HNF4 alpha to DNA. P41235. HNF4a-FITC DNA binding, fluorescence polarization, 1 h. activity change, % at 10 µM. 0.3% of 360,000 active. AID 1224865; in the data active = activity change above about 30%, passing the limit was not always enough
TPT1 inhibitor: inhibitors of Candida albicans tRNA 2'-phosphotransferase TPT1; recombinant caTPT1, FP RNA substrate dephosphorylation; inhibition, % at 5 µM; 0.81% of 300,000 active; AID 1962;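 active = inhibition above the mean of all tested compounds plus 3 SD, set per screening campaign, cut at about 24% in these data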;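 also: plate controls were DMSO alone for no effect and ferristatin control at 100 nM for full effect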
IDE cell activ: activators of human insulin-degrading enzyme in cells; HEK cells, FAbeta-B cleavage, fluorescence polarization; 0% vehicle, 100% cell-free pure enzyme wells; 0.073% of 340,000 active; activation, % at 5.96 µM; P14735;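 active = activation above the mean of all tested compounds plus 3 SD, set per screening campaign, cut at about 17% in these data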
caTPT1 confirm: confirmation of Candida albicans TPT1 inhibitors; inhibition, % at 5 µM; recombinant caTPT1, fluorescence polarization, RNase T1 coupled; 74% of 2,400 active; shares compounds with TPT1 inhibitor; AID 2149;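 active = inhibition above the primary screen limit, the mean inhibition of all tested compounds plus 3 SD, cut at about 25% in these data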
RNase T1 counter: counter-screen for TPT1 inhibitors: inhibitors of Aspergillus oryzae RNase T1. shares compounds with TPT1 inhibitor. RNase T1 cleavage, fluorescence polarization, 1536-well. inhibition, % at 5 µM. 83% of 2,400 active;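 active = inhibition above the solvent-only control well mean plus 3 SD, limit set per screening run, cut at about 23% in these data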;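 also: plate controls were DMSO wells with enzyme for no effect and wells without RNase T1 for full effect; inhibitors block cleavage so intact labeled substrate keeps polarization high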
Target sequence (P00651 whole entry, looked up): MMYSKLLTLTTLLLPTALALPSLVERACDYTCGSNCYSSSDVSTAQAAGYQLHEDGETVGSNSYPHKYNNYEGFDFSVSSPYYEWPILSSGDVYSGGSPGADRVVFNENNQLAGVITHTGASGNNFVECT
IDE inh confirm: cellular human IDE inhibition, confirmation; shares compounds with IDE cell inh; HEK cells, FAbetaB cleavage, fluorescence polarization; inhibition, % at 5.59 µM; 51% of 1,200 active; AID 435028;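 active = mean inhibition across triplicate wells above the cutoff set by the earlier primary insulin-degrading enzyme screen, cut at about 16% in these data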;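 also: 0% = DMSO wells and 100% = 60 µM reference IDE inhibitor Ii1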
HEK cytotox: kills HEK cells in IDE inhibitor counter-screen | shares compounds with IDE cell inh | HEK293 cytotoxicity, ATP luminescence | inhibition, % at 5.59 µM | 28% of 1,200 active; in the data active = inhibition above about 22%;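 also: 0% = vehicle wells and 100% = reference cytotoxic drug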
Rpn11 inh conf: Rpn11 inhibition confirmation, single concentration | purified human 26S proteasome, Ub4-pepOG fluorescence polarization; proteasome pretreated with epoxomicin | inhibition, % at 20 µM | 29% of 1,900 active | shares compounds with Rpn11 inh | AID 602318
MMP-2 inh: counter-screen for RPN11 inhibitors: inhibition of human MMP-2 | shares compounds with Rpn11 inh | recombinant MMP-2, FRET peptide cleavage fluorescence | inhibition, % at 20 µM | 4% of 1,900 active | AID 602330;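 also: human MMP-2 activated beforehand with APMA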
Target sequence (P08253 whole entry, looked up): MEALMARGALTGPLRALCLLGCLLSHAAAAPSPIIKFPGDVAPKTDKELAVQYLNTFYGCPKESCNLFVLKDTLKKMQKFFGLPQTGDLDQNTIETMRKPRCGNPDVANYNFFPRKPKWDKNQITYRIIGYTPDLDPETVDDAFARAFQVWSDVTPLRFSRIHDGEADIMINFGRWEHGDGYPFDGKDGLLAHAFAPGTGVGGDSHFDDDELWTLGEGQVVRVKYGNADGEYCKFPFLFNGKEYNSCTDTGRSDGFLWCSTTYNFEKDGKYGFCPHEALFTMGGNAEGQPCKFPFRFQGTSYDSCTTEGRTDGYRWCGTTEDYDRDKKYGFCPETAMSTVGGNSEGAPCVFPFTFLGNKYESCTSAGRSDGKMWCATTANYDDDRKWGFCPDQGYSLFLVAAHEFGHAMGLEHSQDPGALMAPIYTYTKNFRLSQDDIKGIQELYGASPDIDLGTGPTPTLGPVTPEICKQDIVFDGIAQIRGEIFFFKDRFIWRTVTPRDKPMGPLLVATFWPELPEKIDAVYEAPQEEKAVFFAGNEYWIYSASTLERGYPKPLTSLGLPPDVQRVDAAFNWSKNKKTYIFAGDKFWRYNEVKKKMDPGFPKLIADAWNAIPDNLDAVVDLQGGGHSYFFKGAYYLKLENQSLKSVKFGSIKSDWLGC
Thrombin FP: counter-screen for RPN11 inhibitors: inhibition of bovine thrombin; shares compounds with Rpn11 inh; bovine thrombin cleavage of Ub4-pepOG, fluorescence polarization; inhibition, % at 20 µM; 13% of 1,900 active; AID 602333;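 active = mean inhibition at least 40% at 20 µM, or signal 3 deviations below plate average, so some actives read negative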;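 also: plate controls were thrombin with DMSO for no effect and buffer wells lacking thrombin for full effect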
Active calls of the source: *; x = not tested or not shown. Shown are actives, neighbours in structure and some others; about 1.7% of the full set was active somewhere. Rule as the data show it, unless noted: active = inhibition above about 40%; inactive = the rest.

SMILES	IDE cell inh	CSN inh	Rpn11 inh	HNF4A DNA FP	TPT1 inhibitor	IDE cell activ	caTPT1 confirm	RNase T1 counter	Rpn11 inh conf	MMP-2 inh	Thrombin FP	others
CC(C)CCCN1C(N(C)C)=NC[C@@H]1C	-1.7	-6.2	-12.6	-1.0	-0.8	4.0	x	x	x	x	x
O=C(C1=C(O)C(=O)N(c2ncccn2)C1c1ccc(Cl)c(Cl)c1)c1ccco1 (stereo not given)	4.6	48.3*	41.4*	14.4	27.8*	1.8	30.0*	39.5*	23.0	-5.0	20.3
COc1ccc(N/C=C/C(=O)c2sc(-c3ccccc3)nc2C)cc1	5.2	5.1	39.8*	23.0	71.1*	1.1	51.6*	64.7*	17.2	-14.9	-17.4
O=C(CS(=O)(=O)c1c[nH]c2ccccc12)N1CCc2ccccc21	3.8	-1.3	-1.5	0.8	2.0	1.0	x	x	x	x	x
COc1ccc(OC)c(/C=C2\Oc3cc(OCC(=O)N4CC(O)C[C@H]4C(=O)O)ccc3C2=O)c1 (stereo not given in full)	9.1	3.7	-3.5	-0.4	16.4	-6.0	x	x	x	x	x
CCC(C)NC(=O)C1c2cc(OC)c(OC)cc2C(=O)N(C)C1c1ccc(OC)cc1 (stereo not given)	6.7	2.8	-5.2	1.1	0.8	5.2	x	x	x	x	x
Cc1ccc(S(=O)(=O)N(C)C)cc1NC(=O)C(C)OC(=O)C1CCCCC1 (stereo not given)	-2.8	0.9	-0.6	-4.2	x	4.3	x	x	x	x	x
COc1ccc(N/C=C/C(=O)c2ccccc2)cc1	4.5	-2.8	2.6	4.3	-4.1	-1.3	x	x	x	x	x
CCN(CC)CC(=O)n1c2c(c3ccccc31)CCCC2	-2.7	1.0	9.0	-0.2	3.2	3.4	x	x	x	x	x
O=C(NCc1ccccc1)C(=O)NCC(c1ccco1)N1CCN(c2ccccc2F)CC1 (stereo not given)	-2.3	-1.2	1.5	0.5	-0.6	2.8	x	x	x	x	x
CSc1nsc(/C=C/Nc2ccc(F)cc2F)c1C#N	4.0	30.9	54.6*	42.1*	54.1*	-0.1	72.1*	89.0*	-19.6	-12.6	-20.7
O=C(Nc1nc2c(s1)CN(Cc1ccccc1)CC2)c1c(F)cccc1F	0.2	6.0	46.1*	27.2	24.4*	-0.6	36.8*	48.8*	-1.9	-42.5	-8.8
Cc1sc(NC(=S)NC(=O)c2ccccc2)c(C#N)c1C	4.6	0.3	3.5	-1.2	1.8	2.0	x	x	x	x	x
COC(=O)[C@]12CCCCC=C1N(Cc1cccc3ccccc13)C(=O)[C@H](CC(=O)NCc1ccc(OC)c(OC)c1)C2	x	4.7	x	-0.5	x	x	x	x	x	x	x
CC1(C(=O)NS(=O)(=O)c2cccc(Cl)c2)CCN1C(=O)C/C=C/c1ccccc1 (stereo not given)	x	0.9	-27.6	3.4	x	x	x	x	x	x	x
COc1ccc(C2=NN(c3ccccc3)C(c3ccc(OC)c(OC)c3)C2)cc1 (stereo not given)	2.6	1.8	1.1	7.3	4.3	3.2	x	x	x	x	x
Cc1cc(C(=O)O)ccc1-n1c(C)cc(C=C2C(=O)c3ccccc3C2=O)c1C	4.1	-2.3	43.5*	6.6	58.9*	0.3	51.3*	62.9*	14.9	-4.1	-2.4
CCOC(=O)C1(C)CCN1C(=O)c1ccccc1 (stereo not given)	x	3.6	-5.1	-2.1	x	x	x	x	x	x	x
CCCSc1nnc(NC(=O)c2sc3nc(-c4cccs4)ccc3c2N)s1	2.9	8.6	76.4*	33.4	66.3*	-17.6	22.7	27.5*	61.4*	-31.5	13.6
CCOc1ccc(S(=O)(=O)n2nc(C)cc2C)cc1	4.7	-4.3	7.7	1.6	0.6	5.6	x	x	x	x	x
C(=N\NC1=Nc2cccc3cccc1c23)/c1cccnc1	22.8*	29.9	70.2*	40.5*	26.3*	-16.6	41.2*	55.7*	40.2*	-57.5	22.6	IDE inh confirm=15.4;HEK cytotox=9.2
CN(C)S(=O)(=O)c1cccc(-c2nn(-c3ccccc3)cc2/C=C2\SC(=S)NC2=O)c1	25.6*	22.3	86.5*	58.5*	74.7*	-1.0	23.9	32.9*	35.2	11.3	18.8	IDE inh confirm=-2.7;HEK cytotox=23.1*
Cc1ccc(/C=N/c2sc(Cc3ccccc3)c(C)c2C(N)=O)o1	-4.3	-6.8	35.9	26.7	8.2	-0.4	x	x	x	x	x
O=C(NC1CCCCC1)C(c1ccccc1)n1c(=O)c(-c2ccco2)nc2ccccc21 (stereo not given)	x	9.8	x	14.3	x	x	x	x	x	x	x
CC(/C=C1\SC(=S)N(CCC(=O)Nc2cccc(C(=O)O)c2)C1=O)=C\c1ccccc1	-0.2	15.8	40.3*	6.6	25.2*	-0.4	42.7*	56.2*	122.0*	-6.2	27.8
SMILES	IDE cell inh	CSN inh	Rpn11 inh	HNF4A DNA FP	TPT1 inhibitor	IDE cell activ	caTPT1 confirm	RNase T1 counter	Rpn11 inh conf	MMP-2 inh	Thrombin FP	others
Cc1sc2nc(CSCC(=O)Nc3ccccc3C#N)[nH]c(=O)c2c1C	2.3	3.5	49.2*	13.9	36.9*	2.3	47.1*	60.8*	45.8*	-12.3	29.9
COc1cc(/C=C(/C#N)C(=O)NC(C)c2ccccc2)cc(OC)c1O (stereo not given)	74.8*	17.6	71.3*	2.6	65.9*	-53.1	106.7*	107.5*	22.4	-12.0	8.3	IDE inh confirm=78.8*;HEK cytotox=10.3
Cc1ccc(/C=c2/sc3nnc(-c4ccccc4Cl)n3c2=O)o1	3.5	16.0	15.9	6.4	8.9	-3.3	x	x	x	x	x
CCOC(=O)C1=C(C)N=c2s/c(=C\c3ccc(OCC(=O)O)c(OC)c3)c(=O)n2C1c1ccc(OC)cc1 (stereo not given)	15.5	6.6	40.7*	1.2	25.4*	-8.6	43.7*	53.4*	8.1	-51.1	10.6
CCC(=O)N/N=C/c1ccc(-c2ccc([N+](=O)[O-])cc2)o1	2.2	2.1	0.9	-10.0	9.0	6.2	x	x	x	x	x
O=C(CSc1ncnc2c1cnn2-c1cccc(Cl)c1)NCC1CCCO1 (stereo not given)	-2.1	-4.2	-4.0	4.6	-0.2	-0.7	x	x	x	x	x
COc1cccc(-n2c(C)cc(/C=C3/C(=N)N4C(=NC3=O)SN=C4S(C)(=O)=O)c2C)c1	1.0	15.0	32.8	17.6	20.4	-1.7	x	x	x	x	x
